Bioassay records deposited in PubChem BioAssay by several laboratories.
Dynein cargo inh: blocks dynein driven cargo transport along microtubules | 3617.4 mouse cells, GR-EGFP nuclear translocation imaging; test concentration mostly 20 µM; stimulated with dexamethasone, 1 µM; hits give low values | z-score, hits read low | actives 0.47% (n = 220,000);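 active means plate z-score of nuclear minus cytoplasmic receptor signal below a set negative limit, without overly bright fluorescence or cell loss, cut at about -3.5 in these data, passing the limit was not always enough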;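 further: z-score of nuclear minus cytoplasmic ring GR-EGFP intensity difference per well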
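Medium: Induction medium lacking tetracycline, stripped serum | Probe or stimulus: 1.0 µM final dexamethasone stimulus | Schedule: 48 h induction, then 1 h compound, then 30 min agonist, 37 °C | Signal: Automated 10x imaging of fixed Hoechst-stained cells | Evaluation: Per-cell GR-EGFP intensity, nucleus versus surrounding cytoplasmic ring, well-averaged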
RAM network inh: inhibitors of the yeast RAM network. inhibition, % at 50 µM. actives 1.8% (n = 190,000). S. cerevisiae dse1pr::URA3 reporter, 5-FOA growth OD615, 2 d; analog-sensitive cbk1-as2 kinase mutant strain;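 active means inhibition above a set limit, 3 SD over mean compound inhibition, cut at about 8.4% in these data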;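 further: 0% = DMSO-only wells with no growth and 100% = 10 µM 1-NA-PP1 full growth; inhibition rescues growth on 5-FOA so higher OD means more RAM inhibition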
pCIP destab: lowers stability of the mouse p/CIP coactivator protein | F442A p/CIP-EGFP cells, EGFP fluorescence, 16 h | decrease of EGFP signal, % at 10 µM | actives 0.01% (n = 290,000) | AID 1984;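 active means EGFP signal decrease of at least 30% at 10 µM or well 3 SD below plate mean, unless failing retest; inactive means the rest, including hits failing retest or dose response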
NCF1 inh: p47phox (human) inhibition; AID 1274; actives 0.53% (n = 220,000); p47phox/p22phox peptide binding, fluorescence polarization, 2 h; P14598; inhibition, % at 24.7 µM;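 active means inhibition above about 30%, limit read from the data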;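 further: 0% = p47phox with labelled peptide and 100% = labelled peptide alone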
Target sequence (P14598 whole entry, looked up): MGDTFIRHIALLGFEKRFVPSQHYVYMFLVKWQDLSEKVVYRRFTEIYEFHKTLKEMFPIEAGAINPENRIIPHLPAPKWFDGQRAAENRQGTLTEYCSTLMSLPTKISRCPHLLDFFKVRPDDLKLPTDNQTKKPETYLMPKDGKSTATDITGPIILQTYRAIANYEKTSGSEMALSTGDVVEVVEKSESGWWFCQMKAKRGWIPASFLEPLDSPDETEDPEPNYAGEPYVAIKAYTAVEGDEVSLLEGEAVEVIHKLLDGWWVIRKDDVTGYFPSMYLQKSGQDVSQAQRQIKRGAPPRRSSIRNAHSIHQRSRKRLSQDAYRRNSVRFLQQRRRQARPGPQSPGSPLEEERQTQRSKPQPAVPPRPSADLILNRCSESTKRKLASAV
RAM 5-FOA: RAM network inhibition, efflux-deficient strain | AID 1305 | 1,200 tested, under 10 active | shares compounds with RAM network inh | max inhibition, % | S. cerevisiae efflux-deficient reporter strain, 5-FOA growth OD615, 2 days; call rule not given here;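 further: plate controls were vehicle for no effect and reference inhibitor for full effect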
Active calls of the source: *; · = not tested or not shown. Shown are actives, neighbours in structure and some others; about 1.9% of the full set was active somewhere.

SMILES	Dynein cargo inh	RAM network inh	pCIP destab	NCF1 inh	RAM 5-FOA
CC(C)OCCCNC(=O)c1cc(-c2cccnc2)nc2ccccc12	·	·	4	·	·
CCN(CC)S(=O)(=O)c1ccc(N2CCOCC2)c(NC(=O)CCC2CCCCC2)c1	-0.67	14*	-4	-16	2
CCN1C(=O)C(CC(=O)Nc2ccc(OC)cc2)N(CCc2ccc(F)cc2)C1=S (stereo not drawn)	0.52	16*	-1	-9	2
C/C=C(/C)C(=O)O[C@@H]1c2c(ccc3ccc(=O)oc23)O[C@@H]1C(C)(C)OC(=O)/C(C)=C\C	-0.41	18*	0	-13	5
CCOC(=O)C1=C(N)OC2=C(C(=O)CC(C)(C)C2)C1c1ccc(C)s1 (stereo not drawn)	0.12	17*	13	-9	2
CCOC(=O)c1cc(-c2ccccc2)sc1NC(=O)CC(C)C	-0.1	0	-3	-3	·
COc1ccc(CN2C(=O)/C(=C/c3ccc(-c4ccc(Cl)c(C(=O)O)c4)o3)SC2=S)cc1	0.077	6	-33	-47	·
CCCCN(C(=O)c1cccc2c(=O)c(C)c(-c3ccccc3)oc12)c1ccccc1	0.21	16*	-4	-13	2
CN1CCc2c1nc1ccccc1c2N=C1CCCN1Cc1ccccc1	-1.1	0	-10	3	·
N#CCC(=N)N1CCN(c2ccc(F)cc2)CC1	0.82	0	9	2	·
COc1ccc(C)cc1NC(=O)CSc1ccc(-c2ccco2)nn1	·	·	-2	·	·
Cc1ccc(N=Cc2cc(Br)cc(Cl)c2O)cc1	2.5	0	5	-30	·
CC1(C)NC(=O)N(CC(O)CN(c2ccccc2)S(=O)(=O)c2ccccc2[N+](=O)[O-])C1=O (stereo not drawn)	·	·	1	·	·
Cc1ccc(S(=O)(=O)/C(C#N)=C/c2c(N3CCN(Cc4ccccc4)CC3)nc3ccccn3c2=O)cc1	·	·	-1	·	·
CC(=O)Nc1ccc(CN2CCCN(C)CC2)cc1	·	·	-7	·	·
CN1C(=O)C(C)(C)c2cc(S(=O)(=O)N3CCCC(C(=O)NCc4ccccc4Cl)C3)ccc21 (stereo not drawn)	·	·	-18	·	·
Cc1cc(=O)oc2cc(OCC(=O)N3CCC(C(N)=O)CC3)ccc12	·	·	0	·	·
CCOC(=O)c1c(-c2cccc([N+](=O)[O-])c2)csc1NC(=O)C1CC1	-0.71	6	0	-7	·
CCOC(=O)C1=C(NC(=S)NC(=O)c2ccccc2)c2ccccc2CC1C(C)C (stereo not drawn)	0.17	12*	3	-4	3
Cc1ccccc1NS(=O)(=O)c1cc(C(=O)NCCSC2CCCCC2)ccc1C	0.47	13*	-7	-129	3
COc1cccc(CN(Cc2ccco2)S(=O)(=O)c2ccc(S(=O)(=O)NCc3ccccc3)cc2)c1OC	-0.071	14*	-8	-11	4
CC(C)(C)NC(=O)NC(=O)COC(=O)CNS(=O)(=O)/C=C/c1ccccc1	3.1	0	-8	-12	·
CNS(=O)(=O)c1ccc(NCC2COc3ccccc3O2)c([N+](=O)[O-])c1 (stereo not drawn)	-0.25	3	4	-3	·
CCN(CC)C(=O)CSc1nc2cc3c(cc2c(=O)n1CCCCCC(=O)NCc1ccc(OC)cc1)OCO3	-0.76	14*	5	-1	4
COc1ccc(C(CNC(=O)c2ccc(-c3ccccc3)cc2)N(C)C)cc1OC (stereo not drawn)	·	·	-11	·	·
SMILES	Dynein cargo inh	RAM network inh	pCIP destab	NCF1 inh	RAM 5-FOA
C(=N\N(c1ccccc1)c1ccccc1)/c1ccc2c(c1)OCO2	1.9	14*	-10	-12	7
COc1ccccc1CCNC(=O)C(=O)NCC1OCCN1S(=O)(=O)c1ccc2c(c1)OCCO2 (stereo not drawn)	·	·	10	·	·
O=C(c1ccc(C(F)(F)F)cc1)N1CCC(=O)N(C(COCc2ccccc2)Cc2ccccc2)CC1 (stereo not drawn)	0.36	26*	-17	0	2
CCCc1nn(C)c(C(=O)Nc2ccc(CC)cc2)c1Cl	-0.082	3	-2	-10	·
Cn1nc(C(F)(F)F)c(/C=N/OC(=O)c2ccccc2)c1SCc1ccccc1Cl	-0.31	12*	12	-16	2
CC(C)(C)c1ccc(C(=O)NCc2nnc(SCC(=O)NC3CCCCC3)o2)cc1	·	·	-15	·	·
O=C(CCCn1c(SCc2cccc(F)c2)nc2ccccc2c1=O)NCC1CCCO1 (stereo not drawn)	2.7	16*	6	-10	1
CCOC(=O)c1c(C)[nH]c(C)c1C(=O)COC(=O)/C=C/c1cccc(C(F)(F)F)c1	1.1	23*	-5	-34	3
COc1ccc(/C=C(\NC(=O)c2cccs2)C(=O)NC(C)(C)C)cc1OC	·	·	5	·	·
Nc1nc(-c2ccccc2)c(N=Nc2cccnc2)s1	1.1	13*	-16	-2	2
CCCCN1C(=O)C2(NNc3ccccc3O2)c2ccccc21 (stereo not drawn)	-2.6	15*	-16	-21	3
CCOC(=O)C1(CCc2ccccc2)CCN(C(=O)CN2CCOC2=O)CC1	1.3	1	3	-8	·
CCCOc1ccc(-c2nn(-c3ccccc3)cc2/C=C2\SC(N)=NC2=O)cc1C	-0.5	13*	3	-39	9
O=C(CSc1nc2sc3c(c2c(=O)[nH]1)CCC3)NCCO	0.054	·	-6	-7	·
O=C(CNC(=S)N(Cc1ccccc1)Cc1ccccc1F)NCCc1ccc(Cl)cc1	2.2	36*	-11	-9	3
COc1ccccc1C1(CCNS(=O)(=O)c2ccc(C)cc2)CCOC(C(C)C)C1 (stereo not drawn)	0.35	13*	5	-13	3
Cc1ccc(NN=C2c3ccccc3-c3ccccc32)cc1	-0.047	15*	0	4	5
CCCCCCNC(=O)CC(c1ccccc1)c1cc(Br)ccc1O (stereo not drawn)	0.033	11*	1	1	2
CCOc1ccccc1/C=N/OCC(=O)NCc1ccc(F)cc1	0.62	0	0	-8	·
CCc1oc2ccccc2c1C(=O)c1cc(Br)c(O)c(Br)c1	0.15	16*	4	-21	1
Cc1cc(C)c(Nc2cc(S(=O)(=O)O)c(N)c3c2C(=O)c2ccccc2C3=O)c(C)c1	0.73	26*	-6	59*	15
NC(=O)C1CCN(C(=O)Nc2csc3ccccc23)CC1	1.2	·	1	-6	·
CCOc1cc2c(cc1OCC)C(c1ccccc1)N(c1ccc(C(=O)O)cc1)C(=O)C2 (stereo not drawn)	1.1	·	-3	-1	·
O=C(CSc1nnc(SCc2cccc3ccccc23)s1)Nc1ccc(C(=O)O)cc1	0.4	4	-23	-26	·
Cc1cc(NC(=O)c2cc(-c3cccc(OCC(C)C)c3)nc3ccccc23)no1	·	·	-17	·	·
COCCNC(=O)c1c(N)n(-c2ccccc2)c2nc3ccccc3nc12	0.13	15*	0	-31	3
